{"source": "paper PMC4876925", "about": "(Nano research, 2016)", "key": {"αvβ3": {"molecular_target": "αvβ3 (Homo sapiens, UniProt P05106+P06756)", "assay": "Integrin competitive binding assay with CisoDGRC-peroxidase"}, "[1]": {"molecular_target": "recombinant human His-tagged CD13 (Homo sapiens, UniProt P15144)", "assay": "CD13 enzymatic activity assay", "format": "biochemical"}, "[2]": {"conditions": "cited from earlier work"}, "WEHI-164 fibrosarcoma": {"tested_on": "WEHI-164 fibrosarcoma", "assay": "Anti-tumor activity in the WEHI-164 fibrosarcoma model", "format": "in vivo, BALB/c female mice", "conditions": "dose-escalation, i.v.", "in_short": "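Female BALB/c mice, 6–7 weeks old, received 1.5 × 10^6 WEHI-164 cells s.c. in the left flank. On day 5, mice got single i.v. doses of TNF-loaded gold nanoparticles (1–4 or 9–16 bioactive TNF molecules/nanoparticle) in 0.9% NaCl with 100 µg/mL HSA. Tumors were measured with calipers and volumes from day 5 to day 9 were normalized to day 5. Data are mean ± SE from 1–7 independent experiments, 6 mice each.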"}}, "note": "Residues, ends and D or L forms follow the SMILES beside them.", "data": [{"molecule": "N=C(N)NCCC[C@@H]1NC(=O)CNC(=O)[C@H](CC(N)=O)NC(=O)CNC(=O)[C@H](CS)NC(=O)CNC1=O", "note": "[N1, c(CGNGRG)] (cyclo(CGNGRG))", "values": [{"measurement": "EC50", "setting": "αvβ3", "result": 10, "unit": "µM"}, {"measurement": "CD13 inhibition efficiency relative to NGR-2C(Y)", "setting": "[1]; enzyme inhibition, 30 min at 37 °C", "result": "5–6 fold"}, {"measurement": "Binding efficiency to CD13 relative to CNGRC (NGR-2C) and c(CNGRGG) (N3)", "setting": "[1]; recombinant soluble CD13, enzyme binding and inhibition experiments", "result": "6–10 fold"}]}, {"molecule": "CNGRC (disulfide) [NGR-2C]", "values": [{"measurement": "Half-life of asparagine (deamidation)", "setting": "[2]", "result": "3 to 4", "unit": "h"}]}, {"molecule": "CNGRCG-TNF (disulfide) [NGR-TNF]", "values": [{"measurement": "Shape of dose-response curve (tumor growth day 5 to day 9)", "setting": "WEHI-164 fibrosarcoma", "result": "U-shaped dose-response curve"}]}]}
